# Most compounds without a hit are left out; they make up all but 1.5% or so of the library.
# M4 antag – blocks acetylcholine activation of human M4 receptor. CHO-hM4 cells, ACh EC80, Fluo-8 calcium fluorescence. actives 0.73% (n = 360,000). inhibition, % at 3 µM. AID 624125;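 active = inhibition above its plate's cutoff, the mean inhibition of sample wells plus 3 SD, cut at about 27% in these data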;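 also: 0% = acetylcholine EC80 with DMSO and 100% = DMSO without agonist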
# V1aR counter – counter-screen for oxytocin receptor agonists: human V1a receptor agonists; P37288; CHO-V1R cells, Fluo-8 calcium fluorescence, agonist mode; 0% DMSO, 100% 3 nM vasopressin; activation, % at 3 µM; actives 0.25% (n = 320,000); AID 2797;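 active = activation above the mean activation of all tested compounds plus 3 SD, per screening run, cut at about 20% in these data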;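 also: signal is peak over basal fluorescence ratio across a 100 second FLIPR read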
# CHRM4 agonist – CHRM4 agonism in calcium assay; CHO-K1 hM4/Gqi5, Fluo-8 calcium fluorescence; vehicle 0%, full acetylcholine response 100%; actives 0.14% (n = 360,000); AID 624127; activation, % at 3 µM; P08173;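 active = activation above the run mean over all test wells plus 3 SD, cut at about 32% in these data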;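 also: peak over basal fluorescence ratio per well then scaled between controls; 0% = DMSO wells and 100% = acetylcholine at EC100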
# OXTR potentiator – potentiators of human oxytocin receptor | P30559 | CHO-OTR cells, Fluo-8 calcium fluorescence, potentiator mode; 0% = oxytocin EC15, 100% = EC100 | activation, % at 3 µM | actives 0.061% (n = 320,000) | AID 2445;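 active = activation above that plate's cutoff, the mean activation of tested compounds plus 3 SD, cut at about 6.6% in these data, passing the limit was not always enough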;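 also: 100% uses oxytocin at 75 nM as the full agonist control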
# Target sequence (P30559 whole entry, looked up): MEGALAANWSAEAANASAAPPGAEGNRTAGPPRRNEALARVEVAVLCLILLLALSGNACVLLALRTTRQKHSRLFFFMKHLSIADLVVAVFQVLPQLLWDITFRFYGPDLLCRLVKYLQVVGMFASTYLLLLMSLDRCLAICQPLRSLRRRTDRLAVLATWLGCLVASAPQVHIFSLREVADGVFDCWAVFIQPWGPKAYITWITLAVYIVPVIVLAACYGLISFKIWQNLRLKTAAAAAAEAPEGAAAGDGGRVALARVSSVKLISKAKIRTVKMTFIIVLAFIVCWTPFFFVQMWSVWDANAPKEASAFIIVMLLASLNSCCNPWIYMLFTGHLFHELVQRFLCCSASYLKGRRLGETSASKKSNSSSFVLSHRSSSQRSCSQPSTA
#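 Material: human OTR in CHO cells. Compound: 3.0 µM, one dose. Timing: compound 6 min at room temperature before oxytocin, 100 s read. Evaluation: % activation of max/min ratio relative to oxytocin controls. Replication: single well per compound, singlicate. Signal: Fluo-8 calcium dye fluorescence.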
# CHRM4 PAM – potentiates acetylcholine response at human M4 receptor. P08173. CHO-K1 hM4/Gqi5, Fluo-8 calcium fluorescence, ACh EC20; 0% = ACh EC20, 100% = maximal ACh. activation, % at 3 µM. actives 0.4% (n = 360,000). AID 624126;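 active = activation above its plate's cutoff, the mean activation of sample wells plus 3 SD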
# OXTR ag – activates the human oxytocin receptor; AID 2435; P30559; actives 0.32% (n = 320,000); CHO-OTR cells, Fluo-8 calcium fluorescence; normalized: DMSO 0%, oxytocin 100%; activation, % at 3 µM;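 active = activation above the mean of all tested compounds plus 3 SD, cutoff set per screening run, cut at about 20% in these data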;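 also: peak over basal fluorescence ratio from a 100 s FLIPR kinetic read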
# * = called active by the depositor; x = no result given.
SMILES,M4 antag,V1aR counter,CHRM4 agonist,OXTR potentiator,CHRM4 PAM,OXTR ag
CC[C@H](C)[C@H]1CNC(=S)N1CC1CCN(CCCCc2ccccc2)CC1,37*,x,1,x,-15,x
COc1ccccc1-c1cccc(-c2nc(C(=O)Nc3nccs3)cc3c2[C@@H](CCO)N(C(C)=O)C3)c1,19,x,26,x,-12,x
CCOc1ccc(CC(C(=O)NN)C(=O)NN)cc1CN(C)C,-22,-1,-1,-8,19*,0
Oc1ccc(Cl)cc1CNCc1ccc(Cl)cc1,-1,4,8,-10,5,15
O=C(NC1CCCCC1)c1ccc(S(=O)(=O)NCc2cccnc2)cc1,-10,2,4,-8,-4,3
CCc1nnc(NC(=O)c2cc(-c3ccco3)nc3ccccc23)s1,-8,1,1,0,4,0
CCCCCn1nnnc1-c1nc2cc(C)c(C)cc2[nH]c1=O,-10,x,0,x,4,x
CCN(C(=O)c1ccc(=O)n(C)n1)c1c(N)n(Cc2ccccc2)c(=O)[nH]c1=O,-5,0,1,-2,5,1
CC(C(=O)Nc1cccc(Br)c1)c1ccc([N+](=O)[O-])cc1 (stereo unspecified),5,9,8,-11,-6,5
Cc1ccnc(NS(=O)(=O)c2ccc3ccccc3c2)n1,-5,0,0,-12,3,2
O=C(COc1ccccc1Br)Nc1ccc(S(=O)(=O)N2CCCC2)cc1,-16,5,12,-10,-3,1
Cc1ccc(Cn2nnc(C(=O)Nc3cccc(C)c3C)c2N)cc1,21,38*,53*,-10,-20,38*
COCCNC(=O)CN(C(=O)Cn1nnc2ccccc21)c1cccc(C)c1C,-6,0,2,-7,1,0
COc1ccc(C2c3c(ncn(CCCO)c3=N)Oc3ccc4ccccc4c32)cc1OC (stereo unspecified),1,10,1,-6,11*,1
O=C(COC(=O)C1CCC1)NCc1ccccc1,2,0,2,-10,24*,-1
COc1ccc(NC(=O)c2oc3ccccc3c2C)cn1,0,2,2,-3,9,-1
N#Cc1cnn2c(-c3ccc(Cl)cc3Cl)ccnc12,-4,5,3,-2,-2,5
CCOC(=O)N1CCN(c2nc3ccc(C(=O)c4ccccc4)cc3n3cnnc23)CC1,1,0,1,-5,31*,-1
Cc1cc(C(=O)COC(=O)c2cc(Cl)ccc2N)c(C)n1Cc1ccco1,6,3,1,1,19*,-1
C=CCc1cc(C=O)cc(OC)c1OCc1ccc(C(=O)O)cc1,-4,0,1,-3,20*,2
CC(=O)Nc1ccc(S(=O)(=O)N(C)CC(=O)OCC(=O)Nc2cccnc2Cl)cc1,27*,0,1,0,43*,0
COc1ccc(C(=O)OCC(=O)NC(=O)Nc2ccccc2F)c(OC)c1,9,1,0,0,21*,2
O=C(CC[C@H]1O[C@@H](n2ccc(=O)[nH]c2=O)[C@H](O)[C@@H]1O)N1CCN(c2ccccn2)CC1,-16,x,1,x,21*,x
Cc1cc(C(=O)CSc2nc3ccccc3[nH]2)c(C)n1CC1CCCO1 (stereo unspecified),66*,11,35*,-13,-17,15
O=C(COC(=O)c1cccc(-n2cnnn2)c1)c1ccc(F)c(F)c1,-5,x,4,x,-4,x
CC(C)C(=O)Nc1ccc2c(c1)nc(CCN1CCCCC1)n2C,14,1,0,-14,-8,-1
COC(=O)c1ccc2nc(-c3ccc(F)cc3)c(Cc3cccc(Cl)c3)n2c1,35*,x,2,x,-13,x
CN1C[C@@H]2C(c3ccccc3)C3(c4ccccc4)CC2(C3)[C@H]1c1ccccc1 (stereo partly specified),45*,0,1,2,-18,0
O=[N+]([O-])c1ccc(Oc2ccc(S(=O)(=O)Nc3ccccc3)cc2)cc1,53*,22*,39*,-16,-40,31*
